According to ChEMBL document CHEMBL4390654, “Microwave-assisted solid-phase synthesis of antisense acpP peptide nucleic acid-peptide conjugates active against colistin- and tigecycline-resistant E. coli and K. pneumoniae” (Eur J Med Chem, 2019):
Numbered stars: 1 amine (or outer) side, 2 acyl side, 3 side chain; on linkers, the order of the positions; unused ones are H or OH. Bridge positions count the residues as written; N and C are the ends. Square brackets hold non-standard residues; d marks the D form. Peptide text beside a SMILES is read from it. I, II: the chains in the order shown. * marks the point of attachment. X3 = CC[C@H](C)[C@@H](C(=O)*)N(C(=O)[C@H](CCCNC(=N)N)NC(=O)CCCCCNC(=O)[C@@H](N)CCCNC(=N)N)C(=O)[C@H](CCCNC(=N)N)NC(=O)CCCCCNC(=O)[C@@H](N)CCCNC(=N)N; Succinimide(1-C2H4CO,3-yl) = O=C1CC([*:1])C(=O)N1CCC(=O)[*:2]; X2 = O=C(OCCOCCN[*:1])[*:2]

What was measured:
[1] = tested on: Klebsiella pneumoniae; test: Antibacterial activity against Klebsiella pneumoniae ATCC 13883 assessed as reduction in microbial growth incubated for 20 hrs; format: functional; conditions: ATCC 13883, 20 h
In short: (§1)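 Broth microdilution MIC after a modified Hancock protocol for cationic peptides, in non-binding polystyrene plates. Inoculum ~2 × 10^5 CFU/mL in Mueller-Hinton broth with Mg²⁺ and Ca²⁺ at 4 mg/L each. Compounds dissolved in water, diluted in 0.01% acetic acid, 0.2% BSA (final), added as 10× aliquots. Covered plates incubated 20 h at 35 °C (± 2 °C) with shaking at 220 rpm. MIC read as lowest inhibiting concentration.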

[2] = tested on: Klebsiella pneumoniae; test: Antibacterial activity against multi-drug resistant Klebsiella pneumoniae NMI 3081/09 assessed as reduction in microbial growth incubated for 20 hrs; format: functional
In short: (§2)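 Broth microdilution MIC (modified Hancock protocol) in non-binding polystyrene plates. Inoculum ~2 × 10^5 CFU/mL in Mueller-Hinton broth with Mg²⁺ and Ca²⁺ at 4 mg/L each. Compounds dissolved in water, diluted in 0.01% acetic acid/0.2% BSA (final), added as 10× stocks. Covered plates incubated 20 h at 35 °C (± 2 °C) with 220 rpm circular shaking before MIC read.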

[3] = tested on: Pseudomonas aeruginosa; test: Antibacterial activity against Pseudomonas aeruginosa PAO1 assessed as reduction in microbial growth incubated for 20 hrs; format: functional; conditions: PAO1, 20 h; in short: as §1
[4] = tested on: Klebsiella pneumoniae; test: Antibacterial activity against multi-drug resistant Klebsiella pneumoniae NMI 2697/14 assessed as reduction in microbial growth incubated for 20 hrs; format: functional; in short: as §2
[5] = Hemolytic activity against RBC (unknown origin) at 100 uM; format: ADME, cell-based, Erythrocyte; conditions: red blood cells (erythrocytes); read-out: Activity
[6] = tested on: Staphylococcus aureus; test: Antibacterial activity against Staphylococcus aureus ATCC 29213 assessed as reduction in microbial growth incubated for 20 hrs; format: functional; conditions: ATCC 29213, 20 h; in short: as §1
[7] = tested on: Escherichia coli; test: Antibacterial activity against multi-drug resistant Escherichia coli NMI 3898/15 assessed as reduction in microbial growth incubated for 20 hrs; format: functional; conditions: NMI 3898/15, 20 h; in short: as §2
[8] = tested on: Escherichia coli; test: Antibacterial activity against multi-drug resistant Escherichia coli NMI 3548/14 assessed as reduction in microbial growth incubated for 20 hrs; format: functional; in short: as §2
[9] = tested on: Acinetobacter baumannii; test: Antibacterial activity against Acinetobacter baumannii ATCC 19606 assessed as reduction in microbial growth incubated for 20 hrs; format: functional; conditions: ATCC 19606 = CIP 70.34 = JCM 6841, 20 h; in short: as §1
[10] = tested on: Escherichia coli; test: Antibacterial activity against Escherichia coli ATCC 25922 assessed as reduction in microbial growth incubated for 20 hrs; format: functional; conditions: ATCC 25922, 20 h; in short: as §2
[11] = tested on: Escherichia coli; test: Antibacterial activity against Escherichia coli lacking a functional SbmA assessed as reduction in microbial growth incubated for 20 hrs; in short: as §1

Row | Compound | MIC [1] | MIC ([2]; NMI 3081/09, 20 h) | MIC [3] | MIC ([4]; NMI 2697/14, 20 h) | hemolysis at 100 µM [5] | MIC [6] | MIC [7] | MIC ([8]; NMI 3548/14, 20 h) | MIC [9] | MIC [10] | MIC [11] | MIC [2] | MIC [4] | MIC [8]
1 | CC[C@@H](C)[C@@H](NC(=O)[C@@H](CCCCN)NC(=O)[C@@H]([C@H](C)CC)N(C(=O)[C@@H](CCCNC(=N)N)NC(=O)CCCCCNC(=O)[C@H](N)CCCNC(=N)N)C(=O)[C@@H](CCCNC(=N)N)NC(=O)CCCCCNC(=O)[C@H](N)CCCNC(=N)N)C(=O)N[C@H](CC(C)C)C(=O)N[C@H](Cc1ccccc1)C(=O)N[C@H](CCC(N)=O)C(=O)N[C@H](CC(N)=O)C(=O)N[C@H](CCCNC(=N)N)C(=O)N[C@H](CCCNC(=N)N)C(=O)N[C@H](CCSC)C(=O)N[C@H](CCCCN)C(=O)N[C@H](Cc1c[nH]c2ccccc12)C(=O)N[C@H](CCCCN)C(=O)N[C@H](CCCCN)C(=O)N[C@H](CSC1CC(=O)N(CCC(=O)NCCOCCOC(=O)N[C@H](CS)C(=O)N[C@@H](C(=O)N[C@H](CS)C(=O)N[C@H](C)C(=O)N[C@@H](C(=O)N[C@H](C)C(=O)N[C@H](CS)C(=O)N[C@@H](C(=O)N[C@H](CS)C(=O)N[C@@H](C(N)=O)[C@H](C)O)[C@H](C)O)[C@H](C)O)[C@H](C)O)C1=O)C(N)=O (some centres not stated) | 16 µg/mL | 16 µg/mL | 8 µg/mL | 64 µg/mL | 1.6% | 32 µg/mL | 8 µg/mL | 8 µg/mL | 4 µg/mL | 8 µg/mL | 8 µg/mL | – | – | –
2 | CC[C@H](C)[C@H](NC(=O)[C@H](CCCCN)NC(=O)[C@H]([C@@H](C)CC)N(C(=O)[C@H](CCCNC(=N)N)NC(=O)CCCCCNC(=O)[C@@H](N)CCCNC(=N)N)C(=O)[C@H](CCCNC(=N)N)NC(=O)CCCCCNC(=O)[C@@H](N)CCCNC(=N)N)C(=O)N[C@@H](CC(C)C)C(=O)N[C@@H](Cc1ccccc1)C(=O)N[C@@H](CCC(N)=O)C(=O)N[C@@H](CC(N)=O)C(=O)N[C@@H](CCCNC(=N)N)C(=O)N[C@@H](CCCNC(=N)N)C(=O)N[C@@H](CCSC)C(=O)N[C@@H](CCCCN)C(=O)N[C@@H](Cc1c[nH]c2ccccc12)C(=O)N[C@@H](CCCCN)C(=O)N[C@@H](CCCCN)C(=O)N[C@@H](CSC1CC(=O)N(CCC(=O)NCCOCCOC(=O)N[C@@H](CS)C(=O)N[C@H](C(=O)N[C@@H](CS)C(=O)N[C@H](C(=O)N[C@H](C(=O)N[C@@H](C)C(=O)N[C@@H](CS)C(=O)N[C@@H](C)C(=O)N[C@@H](CS)C(=O)N[C@H](C(N)=O)[C@@H](C)O)[C@@H](C)O)[C@@H](C)O)[C@@H](C)O)C1=O)C(N)=O (some centres not stated) (I: X3-KILFQNRRMKWKKC-NH2 / II: [X2]CTCTTACACT-NH2; linker I:14-II:N via Succinimide(1-C2H4CO,3-yl)) | 64 µg/mL | 8 to 16 µg/mL | 32 µg/mL | 16 to 32 µg/mL | < 1% | > 64 µg/mL | 16 µg/mL | 4 to 8 µg/mL | 16 µg/mL | 32 µg/mL | 32 µg/mL | – | – | –
3 | CC1(C)S[C@@H]2[C@H](NC(=O)[C@H](N)c3ccccc3)C(=O)N2[C@H]1C(=O)O [AMPICILLIN] | – | > 256 µg/mL | – | > 128 µg/mL | – | – | > 256 µg/mL | > 128 µg/mL | – | – | – | – | – | –
4 | C[C@@H](O)[C@H]1C(=O)N2C(C(=O)O)=C(S[C@@H]3CN[C@H](C(=O)N(C)C)C3)[C@H](C)[C@H]12 [MEROPENEM] | – | > 32 µg/mL | – | 1 µg/mL | – | – | 0.125 µg/mL | 0.5 µg/mL | – | – | – | – | – | –
5 | CN(C)[C@@H]1C(O)=C(C(N)=O)C(=O)[C@@]2(O)C(O)=C3C(=O)c4c(O)cccc4[C@@](C)(O)[C@H]3C[C@@H]12 [TETRACYCLINE] | – | > 256 µg/mL | – | 16 µg/mL | – | – | 64 µg/mL | 8 µg/mL | – | – | – | – | – | –
6 | CC[C@@H](C)[C@@H](NC(=O)[C@H]1CCCN1C(=O)[C@@H](CCCNC(=N)N)NC(=O)[C@H]1CCCN1C(=O)[C@@H](Cc1cnc[nH]1)NC(=O)[C@@H](CO)NC(=O)[C@H](NC(=O)[C@H]1CCCN1C(=O)[C@@H](CCCNC(=N)N)NC(=O)[C@H]1CCCN1C(=O)[C@@H](CO)NC(=O)[C@@H](Cc1ccc(O)cc1)NC(=O)[C@H]1CCCN1C(=O)[C@@H](CCCNC(=N)N)NC(=O)[C@H]1CCCN1C(=O)[C@@H](CCCNC(=N)N)NC(=O)CCCCCNC(=O)[C@H](N)CCCNC(=N)N)[C@H](C)O)C(=O)N[C@H](CCCNC(=N)N)C(=O)N[C@@H](C(=O)N[C@H](CSC1CC(=O)N(CCC(=O)NCCOCCOC(=O)N[C@H](CS)C(=O)N[C@@H](C(=O)N[C@H](CS)C(=O)N[C@H](C)C(=O)N[C@@H](C(=O)N[C@H](C)C(=O)N[C@H](CS)C(=O)N[C@@H](C(=O)N[C@H](CS)C(=O)N[C@@H](C(N)=O)[C@H](C)O)[C@H](C)O)[C@H](C)O)[C@H](C)O)C1=O)C(N)=O)C(C)C (some centres not stated) | 8 to 16 µg/mL | 64 µg/mL | > 64 µg/mL | ≥ 64 µg/mL | < 1% | > 64 µg/mL | 32 to 64 µg/mL | 32 µg/mL | 64 µg/mL | 32 µg/mL | 64 µg/mL | – | – | –
7 | C[C@H]1[C@H](NC(=O)/C(=N\OC(C)(C)C(=O)O)c2csc(N)n2)C(=O)N1S(=O)(=O)O [AZTREONAM] | – | > 256 µg/mL | – | 16 µg/mL | – | – | 8 µg/mL | > 16 µg/mL | – | – | – | – | – | –
8 | CO/N=C(\C(=O)N[C@@H]1C(=O)N2C(C(=O)[O-])=C(C[N+]3(C)CCCC3)CS[C@H]12)c1csc(N)n1 | – | > 256 µg/mL | – | 16 µg/mL | – | – | – | 2 µg/mL | – | – | – | – | – | –
9 | NCC[C@H](O)C(=O)N[C@@H]1C[C@H](N)[C@@H](O[C@H]2O[C@H](CN)[C@@H](O)[C@H](O)[C@H]2O)[C@H](O)[C@H]1O[C@H]1O[C@H](CO)[C@@H](O)[C@H](N)[C@H]1O [AMIKACIN] | – | 16 µg/mL | – | 32 µg/mL | – | – | 2 µg/mL | 8 µg/mL | – | – | – | – | – | –
10 | GENTAMICIN | – | – | – | – | – | – | – | – | – | – | – | 2 µg/mL | > 64 µg/mL | 2 µg/mL
11 | CN(C)c1cc(NC(=O)CNC(C)(C)C)c(O)c2c1C[C@H]1C[C@H]3[C@H](N(C)C)C(O)=C(C(N)=O)C(=O)[C@@]3(O)C(O)=C1C2=O [TIGECYCLINE] | – | 2 µg/mL | – | 0.5 µg/mL | – | – | 0.5 µg/mL | 16 µg/mL | – | – | – | – | – | –
12 | CO/N=C(\C(=O)N[C@@H]1C(=O)N2C(C(=O)O)=C(COC(C)=O)CS[C@H]12)c1csc(N)n1 [CEFOTAXIME] | – | > 32 µg/mL | – | > 32 µg/mL | – | – | 16 µg/mL | 16 µg/mL | – | – | – | – | – | –
13 | CCN1CCN(C(=O)N[C@@H](C(=O)N[C@@H]2C(=O)N3[C@@H]2SC(C)(C)[C@@H]3C(=O)O)c2ccccc2)C(=O)C1=O [PIPERACILLIN] | – | > 256 µg/mL | – | > 256 µg/mL | – | – | > 256 µg/mL | 8 µg/mL | – | – | – | – | – | –
14 | CC(C)(O/N=C(\C(=O)N[C@@H]1C(=O)N2C(C(=O)[O-])=C(C[n+]3ccccc3)CS[C@H]12)c1csc(N)n1)C(=O)O [CEFTAZIDIME] | – | 64 µg/mL | – | > 32 µg/mL | – | – | 64 µg/mL | 2 µg/mL | – | – | – | – | – | –
15 | C[C@@H](O)[C@H]1C(=O)N2C(C(=O)O)=C(SCCNC=N)C[C@H]12 [IMIPENEM ANHYDROUS] | – | 32 µg/mL | – | 4 µg/mL | – | – | 0.5 µg/mL | 2 µg/mL | – | – | – | – | – | –
16 | O=C(O)c1cn(C2CC2)c2cc(N3CCNCC3)c(F)cc2c1=O [CIPROFLOXACIN] | – | > 32 µg/mL | – | 2 µg/mL | – | – | > 32 µg/mL | – | – | – | – | – | – | –
